The values that follow come from ChEMBL document CHEMBL1156707, “Insulin-releasing activity of a series of phenylalanine derivatives” (Eur J Med Chem, 2008).

A short description of assay [1]: Increase in insulin releasing activity in Syrian golden hamster HIT-T15 cells at 100 uM after 1 hr relative to control. Type of assay: functional, Mesocricetus auratus. The method in brief:
(§1)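 Pre-incubated 1 h, then 1 h with compound at a range of concentrations in DMSO, 37 °C; solvent-matched control. Insulin in medium measured by radioimmunoassay. Mean ± sd, n = 3; EC50 is concentration giving 50% increase in insulin release.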

Assay [2] is described as follows: Increase in insulin releasing activity in Syrian golden hamster HIT-T15 cells at 10 uM after 1 hr relative to control. It is filed as functional, Mesocricetus auratus. The method in brief: as §1
Assay [3] is described as follows: Increase in insulin releasing activity in Syrian golden hamster HIT-T15 cells at 1 uM after 1 hr relative to control. Type of assay: functional, Mesocricetus auratus. The method in brief: as §1
Assay [4] in a line: Increase in insulin releasing activity in Syrian golden hamster HIT-T15 cells after 1 hr. It is filed as functional, cell-based, Mesocricetus auratus. The method in brief: as §1
Assay [5] deals with Rattus norvegicus. The assay can be described thus: Decrease in plasma glucose level in Sprague-Dawley rat at 3 mg/kg, po after 60 mins relative to control. It is filed as functional. Further details: scale not given: the % may be the effect or the level left. The method in brief:
(§2)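 Normal SD rats (180–220 g), fasted overnight, 8–10 per group. Single oral dose 3 mg/kg in 0.5% CMC-Na vehicle, then oral glucose 2.5 g/kg immediately after. Caudal-vein blood drawn before dosing and at 15, 30, 60, 120, 180 min. Serum glucose measured by glucose oxidase method. Reported as % decrease versus vehicle control group.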

In assay [6] the test system is Rattus norvegicus. Briefly: Decrease in plasma glucose level in Sprague-Dawley rat at 3 mg/kg, po after 30 mins relative to control. Type of assay: functional. Further details: scale not given: the % may be the effect or the level left. The method in brief:
as §2

Assay [7] has as its system Rattus norvegicus. Briefly: Decrease in plasma glucose level in Sprague-Dawley rat at 3 mg/kg, po after 15 mins relative to control. Type of assay: functional. Further details: scale not given: the % may be the effect or the level left. In short, it runs like this:
as §2

The test system of assay [8] is Rattus norvegicus. Briefly: Decrease in plasma glucose level in Sprague-Dawley rat at 3 mg/kg, po after 120 mins relative to control. Type of assay: functional. Details: scale not given: the % may be the effect or the level left. The method in brief: as §2
Assay [9] concerns Rattus norvegicus. Briefly: Decrease in plasma glucose level in Sprague-Dawley rat at 3 mg/kg, po after 180 mins relative to control. Type of assay: functional. Details: scale not given: the % may be the effect or the level left. In short, it runs like this:
as §2

The subject of assay [10] is 3T3-L1. Briefly: Effect on insulin sensitizing activity in mouse 3T3-L1 cells assessed as increase in triglyceride accumulation at 1 uM after 7 days. Type of assay: functional. The method in brief:
(§3)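 3T3-L1 preadipocytes in DMEM/10% FBS, grown to 2 days postconfluence. Differentiation induced with insulin, 0.5 mM IBMX and dexamethasone. Compound (1 or 10 mmol/L, DMSO diluted 1000-fold) present during first 4 days of differentiation; 0.1% DMSO negative control. Day 7: oil red O staining, dye extracted with isopropanol, OD 510 nm. Three or four independent experiments.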

The test system of assay [11] is 3T3-L1. The assay can be described thus: Effect on insulin sensitizing activity in mouse 3T3-L1 cells assessed as increase in triglyceride accumulation at 10 uM after 7 days. Type of assay: functional. The method in brief:
as §3

For the molecule `CC(C)[C@H]1CC[C@H](C(=O)N[C@H](Cc2ccc(OCCN(C)c3ccccn3)cc2)C(=O)O)CC1`, the Activity amounted to 59.4% in [1], 36.2% in assay [2] and 24.4% in [3].

As a reminder, the EC50 is the concentration that produces a half-maximal response. For `O=C(O)[C@H](CC(=O)N1C[C@H]2CCCC[C@H]2C1)Cc1ccccc1` [MITIGLINIDE], in assay [4], it took 708 nM to reach a half-maximal effect (EC50). For the same molecule, the Activity in assay [1] was 120%; in [2], 66%; in [5] it was 61.7%; in assay [6] it was 36.2%; in assay [7], 16.5%; in [8], 87.3%. Moreover, the Activity in assay [3] is reported as 52.5%; in assay [9] it was 70.3%.

In [4], `Cc1oc(-c2ccccc2)nc1CCOc1ccc(C[C@H](NC(=O)[C@H]2CC[C@H](C(C)C)CC2)C(=O)O)cc1` had a 50% effective concentration (EC50) of 540 nM. Moreover, the Activity in assay [1] was found to be 329.2%; in [2], 131.2%; in assay [5], 4.47%; in [6], 8.51%; in assay [10] it was 38.14%; in assay [7] it was 4.73%. Moreover, the Activity in [8] is 11.3%; in assay [3], 68.5%; in assay [9], 2.07%; in [11], 46.01%.

With `CC(C)[C@H]1CC[C@H](C(=O)N[C@H](Cc2ccc(OCc3ccc(C(F)(F)F)cc3)cc2)C(=O)O)CC1`, the Activity was determined as 152.1% in [1], 85.6% in assay [2] and 29.8% in assay [3].

Regarding `CC(C)[C@H]1CC[C@H](C(=O)N[C@H](Cc2ccc(OCCN(C)c3nc4ccccc4o3)cc2)C(=O)O)CC1`, the Activity in assay [1] is given as 145.1%; in assay [2] it was 81.7%; in assay [3], 24.8%.

Regarding `CC(C)[C@H]1CC[C@H](C(=O)N[C@@H](Cc2ccc(O)cc2)C(=O)O)CC1`, the Activity in [1] was 64.8%; in [2] it was 35.4%; in assay [3] it was 17.5%.

Turning to `CC(C)[C@H]1CC[C@H](C(=O)N[C@@H](Cc2ccc(OCc3ccccc3)cc2)C(=O)O)CC1`, in assay [4], the midpoint of the response, the EC50, lay at 1050 nM. The figures for the Activity in [1], in assay [2] and in assay [3] were 225.9%, 147.5% and 53.1%, respectively.

For `CC(C)[C@H]1CC[C@H](C(=O)N[C@@H](Cc2ccc(OCCN(C)c3nc4ccccc4o3)cc2)C(=O)O)CC1`, the figures for the Activity in assay [1], in assay [2] and in assay [3] were 126.9%, 72.8% and 35.5%, respectively.

Turning to `CC(C)[C@H]1CC[C@H](C(=O)N[C@@H](Cc2ccc(OCCN(C)c3ccccn3)cc2)C(=O)O)CC1`, the results for the Activity in assay [1], in [2] and in assay [3] were 83.7%, 41.5% and 26%, respectively.

Take `CC(C)[C@H]1CC[C@H](C(=O)N[C@@H](Cc2ccc(OCc3ccc(C(F)(F)F)cc3)cc2)C(=O)O)CC1`: the results for the Activity in assay [1], in assay [2] and in assay [3] were 156.9%, 76.7% and 47.9%, respectively.

In turn, `CCOc1ccc(C[C@H](NC(=O)[C@H]2CC[C@H](C(C)C)CC2)C(=O)O)cc1` registered a half-maximal effective concentration (EC50) in assay [4] of 960 nM. In addition, the Activity in assay [1] was found to be 151.3%; in assay [2] it was 99.9%; in [3], 55.8%.

With `CC(C)[C@H]1CC[C@H](C(=O)N[C@H](Cc2ccc(OCc3ccccc3)cc2)C(=O)O)CC1`, in assay [4], the EC50 was 2820 nM. For the same molecule, the Activity amounted to 171.1% in [1], 94.4% in assay [2] and 38.9% in assay [3].

Regarding `CC(C)[C@H]1CC[C@H](C(=O)N[C@H](Cc2ccc(O)cc2)C(=O)O)CC1`, the Activity is reported as 122.2% in [1], 69.6% in [2] and 34.2% in assay [3].

`Cc1oc(-c2ccccc2)nc1CCOc1ccc(C[C@@H](NC(=O)[C@H]2CC[C@H](C(C)C)CC2)C(=O)O)cc1` had an EC50 in [4] of 120 nM. The Activity came out at 487.4% in assay [1]; 200.9% in assay [2]; 33.7% in [5]; 36.4% in [6]; 21.2% in assay [7]; 17.3% in assay [8]. Also, the Activity in assay [3] amounted to 105.2%; in assay [9], 11.4%.

Turning to `CN(CCOc1ccc(CC2SC(=O)NC2=O)cc1)c1ccccn1` (configuration not stated) [ROSIGLITAZONE], the Activity in assay [10] was determined as 38.8%; in assay [11], 35.87%.

Molecule `CCCCOc1ccc(C[C@H](NC(=O)[C@H]2CC[C@H](C(C)C)CC2)C(=O)O)cc1` yielded an EC50 in assay [4] of 550 nM. Moreover, the figures for the Activity in [1], in assay [2] and in assay [3] were 326.2%, 136.7% and 73.4%, respectively.

Take `CC(C)[C@H]1CC[C@H](C(=O)N[C@H](Cc2ccc(OCCn3ccc4ccccc43)cc2)C(=O)O)CC1`: the results for the Activity in assay [1], in [2] and in assay [3] were 112%, 58.8% and 37.8%, respectively.

For the molecule `CC(C)[C@H]1CC[C@H](C(=O)N[C@@H](Cc2ccccc2)C(=O)O)CC1` [(S)-NATEGLINIDE], the Activity was 61.1% in assay [1], 35.3% in assay [2] and 26.4% in assay [3].

In assay [4], `CCOc1ccc(C[C@@H](NC(=O)[C@H]2CC[C@H](C(C)C)CC2)C(=O)O)cc1` came in with a 50% effective concentration (EC50) of 260 nM. For the same molecule, the Activity in assay [1] was found to be 183.8%; in assay [2], 107.3%; in [3] it was 76.2%.

In the case of `CC(C)[C@H]1CC[C@H](C(=O)N[C@H](Cc2ccccc2)C(=O)O)CC1` [NATEGLINIDE], a half-maximal effect in [4] (EC50) was put at 7590 nM. Besides, the results for the Activity in assay [1], in [2] and in assay [3] were 124.3%, 66.8% and 36.3%, respectively.

In the case of `CC(C)[C@H]1CC[C@H](C(=O)N[C@@H](Cc2ccc(OCCn3ccc4ccccc43)cc2)C(=O)O)CC1`, the Activity in assay [1] turned out to be 146.6%; in assay [2] it was 74.9%; in [3], 35.7%.

For `CCCCOc1ccc(C[C@@H](NC(=O)[C@H]2CC[C@H](C(C)C)CC2)C(=O)O)cc1`, it took 650 nM to reach a half-maximal effect in assay [4] (EC50). For the same molecule, the Activity in assay [1] is reported as 261.6%; in assay [2] it was 107.1%; in assay [3], 58.9%.
